KCNK9 inh: KCNK9 potassium channel inhibitors, primary screen, HEK293 cells, thallium flux; B-score at 10 µM; Potassium channel subfamily K member 9 (Homo sapiens), Q9NPC2; AID 488922, 2010; FluxOR thallium flux fluorescence; hits give low values; actives 1.2% (n = 310,000);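 active = ratio B-score over 3 SD below the library mean, with starting fluorescence within 5 SD of its mean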;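 also: negative B-score means less thallium flux so channel inhibition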
KCNK3 block: human KCNK3 channel inhibitors, primary screen, CHO cells, FluxOR thallium flux, B-score. actives 0.84% (n = 340,000). AID 602410, 2012. FluxOR fluorescence; hits give low values. Potassium channel subfamily K member 3 (Homo sapiens), O14649. B-score at 10 µM;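 active = B-score under library mean minus 4 SD, starting fluorescence ratio at most library mean plus 5 SD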;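 also: more negative B-score means stronger inhibition of thallium flux through KCNK3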
KCC2 mod: KCC2 cotransporter modulators, thallium flux, primary screen, cell-based, HEK293 KCC2, FluoZin-2 fluorescence, MLSMR. KCC2 cells, thallium flux FluoZin-2 fluorescence. B-score of Tl+ flux slope (higher = more flux/activation; lower = inhibition) at 10 µM. actives 2.2% (n = 190,000);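 active = thallium flux slope and its plate-corrected score both differing from the plate sample mean at a set confidence after two filtering rounds, in either direction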;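 also: slope of fluorescence scaled to starting intensity during 10 to 20 s after thallium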
hERG rescue: hERG rescue from dofetilide block, primary screen, cell-based, CHO-hERG, FluxOR thallium flux, dofetilide IC70 | actives 0.51% (n = 310,000) | AID 1511, 2009 | dofetilide IC70 present | activation (rescue from dofetilide block), less the hit threshold, % at 10 µM;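 active = activation above the mean of controls blocked by dofetilide plus 5 SD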;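 also: thallium influx through hERG after potassium depolarization seen as dye fluorescence rise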
Target sequence (Q12809 whole entry, looked up): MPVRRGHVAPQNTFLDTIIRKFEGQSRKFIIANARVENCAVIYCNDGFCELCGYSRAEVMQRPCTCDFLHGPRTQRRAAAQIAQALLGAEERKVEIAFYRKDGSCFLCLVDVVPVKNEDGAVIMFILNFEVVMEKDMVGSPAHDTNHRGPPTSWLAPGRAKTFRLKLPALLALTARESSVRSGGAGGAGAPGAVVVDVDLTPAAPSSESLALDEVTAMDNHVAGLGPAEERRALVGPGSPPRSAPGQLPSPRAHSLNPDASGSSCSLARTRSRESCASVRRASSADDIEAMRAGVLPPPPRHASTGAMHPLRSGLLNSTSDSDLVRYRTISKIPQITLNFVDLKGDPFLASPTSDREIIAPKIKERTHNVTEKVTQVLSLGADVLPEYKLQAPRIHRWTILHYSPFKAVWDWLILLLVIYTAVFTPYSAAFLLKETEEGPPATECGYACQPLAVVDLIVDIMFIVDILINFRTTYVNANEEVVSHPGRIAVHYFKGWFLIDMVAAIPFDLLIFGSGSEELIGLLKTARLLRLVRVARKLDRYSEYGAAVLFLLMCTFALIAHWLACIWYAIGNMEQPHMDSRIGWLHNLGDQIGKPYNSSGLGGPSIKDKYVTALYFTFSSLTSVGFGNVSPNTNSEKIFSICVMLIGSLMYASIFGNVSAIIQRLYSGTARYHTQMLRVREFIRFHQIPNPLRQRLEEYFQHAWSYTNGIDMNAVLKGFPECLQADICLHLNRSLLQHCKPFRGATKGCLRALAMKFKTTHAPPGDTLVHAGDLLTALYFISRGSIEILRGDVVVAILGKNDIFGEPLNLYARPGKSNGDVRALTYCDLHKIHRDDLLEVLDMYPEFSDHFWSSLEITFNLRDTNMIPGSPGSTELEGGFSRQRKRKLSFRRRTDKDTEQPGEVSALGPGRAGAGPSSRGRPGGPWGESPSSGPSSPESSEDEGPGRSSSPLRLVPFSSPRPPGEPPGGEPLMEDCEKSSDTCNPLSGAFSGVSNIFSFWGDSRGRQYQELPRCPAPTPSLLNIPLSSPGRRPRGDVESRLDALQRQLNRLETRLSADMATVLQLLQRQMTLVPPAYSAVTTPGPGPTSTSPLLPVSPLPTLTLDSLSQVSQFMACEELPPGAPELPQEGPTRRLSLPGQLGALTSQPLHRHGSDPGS
KCNQ1 block: inhibitors of human KCNQ1 channel, primary screen, cell-based, thallium flux, high-throughput | Potassium voltage-gated channel subfamily KQT member 1 (Homo sapiens), P51787 | CHO-K1 KCNQ1, FluxOR thallium flux fluorescence; hits give high values | B-score at 10 µM | actives 1.3% (n = 310,000);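 active = compounds whose thallium flux B-score, printed positive for inhibition, exceeds three library SD while starting fluorescence stays within three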;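 also: channel opened by potassium depolarization with thallium stimulus after 20 min compound exposure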
KCNQ1 pot: potentiators or activators of KCNQ1 channel, primary screen, cell-based, thallium flux, high-throughput | CHO-K1 KCNQ1, thallium flux FluxOR fluorescence; hits give high values | B-score at 10 µM | actives 0.35% (n = 310,000) | AID 2648, 2010;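 active = fluorescence ratio B-score, a plate-corrected score, at least three library SD, with initial intensity B-score within 5 SD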
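assay system = CHO-K1 cells stably expressing KCNQ1 | medium = assay buffer, equal DMSO in all wells | timing = 37 °C overnight plating, 90-min dark dye load, 20-min compound pretreatment | measured by = kinetic FluxOR thallium fluorescence, 10-s 1-Hz baseline, 110-s post-stimulus read | measure = fluorescence change relative to baseline, converted to B score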
KCC2 sec1: KCC2 modulators in sodium-free buffer, confirmation, cell-based, HEK293 KCC2, thallium flux, secondary assay | actives 15% (n = 3,700) | FluoZin2 fluorescence; hits give high values | shares compounds with KCC2 mod | normalised thallium flux (F/F0 slope) at 10 µM;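 active = thallium flux slope above the same plate's solvent-only control mean plus 3 SD; inconclusive = the two replicate wells disagree; inactive = no significant difference from solvent-only control wells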
KCC2 bumet counter: thallium flux persisting under bumetanide in KCC2 cells, confirmation, counter-screen for KCC2 modulator project, cell-based, HEK293 KCC2, FluoZin2, secondary assay 3 | AID 1714, 2009 | normalized thallium flux at 10 µM | actives 49% (n = 3,700) | HEK293-KCC2 + bumetanide/ouabain; hits give high values | shares compounds with KCC2 mod;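 active = thallium entry rate above the same plate's blocked-transporter control wells by more than 3 SD; inconclusive = the two repeat wells disagree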;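 also: raw slope of fluorescence over initial fluorescence between 10 and 20 s after thallium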
KCC2 secondary2: KCC2 modulators without ouabain present, confirmation, cell-based, HEK293 KCC2, thallium flux, FluoZin2, secondary assay 2; normalized thallium flux at 10 µM; AID 1715, 2009; actives 23% (n = 3,700); thallium flux FluoZin2 fluorescence; actives lie on both sides; F/F0 rise rate, 10–20 s post-thallium; shares compounds with KCC2 mod;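 active = thallium flux slope more than 3 SD above or below the plate's solvent-only control mean, mostly below; inconclusive = the two repeat wells disagreed; inactive = no significant shift from solvent-only controls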
HEK293 Tl flux: thallium flux modulation in parental HEK cells, confirmation, counter-screen for KCC2 modulator project, cell-based, counterscreen 1; HEK293 parental cells, thallium flux FluoZin2, ouabain; baseline-ratio fluorescence slope, 10–20 s after thallium; AID 1716, 2009; thallium flux rate (normalised fluorescence) at 10 µM; actives 46% (n = 3,700); shares compounds with KCC2 mod;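 active = thallium flux rate significantly above the same plate's solvent-only control wells, beyond their mean plus 3 SD; inconclusive = the two replicate wells gave conflicting results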
KCC2 retest ouab: KCC2 inhibitors and activators, ouabain retest, confirmation, HEK-KCC2 cells | raw Tl+ flux slope (below DMSO = inhibition, above = activation) at 10 µM | shares compounds with KCC2 mod | AID 1717, 2009 | HEK293-KCC2, thallium flux FluoZin2 fluorescence; bidirectional: low = inhibitor, high = activator | actives 48% (n = 3,700);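 active = thallium flux slope beyond 3 SD from same-plate DMSO control mean in most replicates, usually higher, sometimes lower; inconclusive = repeat tests gave conflicting results; inactive = no significant difference from controls in most replicates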;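 also: slope of initial-normalized fluorescence between seconds 10 and 20 after thallium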
HEK293 Tl flux2: native HEK Tl+ uptake effects, second counter-screen – HEK cells, counterscreen 2, counter-screen for KCC2 modulator project, confirmation; thallium flux slope at 10 µM; HEK293 parental, thallium flux FluoZin-2 fluorescence slope; actives 33% (n = 3,700); shares compounds with KCC2 mod;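 active = thallium flux slope above the same plate's solvent-control mean plus 3 SD in both duplicate wells; inconclusive = duplicate wells that disagreed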;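 also: run without ouabain in cells lacking the KCC2 cotransporter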
A number is an active result; n = inactive; u = inconclusive; x = no result shown. In the library only some 4.1% were active in any assay of this set; here they are far more common.

SMILES	KCNK9 inh	KCNK3 block	KCC2 mod	hERG rescue	KCNQ1 block	KCNQ1 pot	KCC2 sec1	KCC2 bumet counter	KCC2 secondary2	HEK293 Tl flux	KCC2 retest ouab	HEK293 Tl flux2
COc1cccc(C2=NOC(C(=O)N3CCN(Cc4ccccc4)CC3)C2)c1OC (configuration not stated)	n	n	-4	n	n	n	n	n	n	n	0.016	u
NN/C(=C\[N+](=O)[O-])Nc1ccc(Cl)cc1	n	n	6.7	n	n	n	n	0.023	n	0.01	n	n
CCc1nc2ccccc2c(C(=O)OCc2nc3ccccc3c(=O)[nH]2)c1C	x	n	x	x	x	x	x	x	x	x	x	x
Cc1ccc(OCC(=O)NC(=S)Nc2ccc(Br)cn2)cc1	n	n	31	12	n	9	0.013	0.032	n	0.058	0.037	0.022
O=C(CSc1ncccn1)N/N=C/c1cccs1	n	n	4.5	n	n	n	n	n	n	n	n	n
CCn1c(SC/C=C/c2ccccc2)nnc1-c1cccs1	n	n	x	n	n	n	x	x	x	x	x	x
O=C(NC(=S)N1CCc2ccccc21)C1CCC1	n	n	14	n	n	n	n	0.025	n	0.018	u	0.016
COc1ccc(CC(=O)NC(=S)NNC(=O)COc2c(C)cccc2C)cc1	n	n	7.3	n	n	n	0.013	0.038	n	0.015	u	0.012
Cc1cc(C)c2nc(SCC#N)cc(C)c2c1	n	n	n	n	n	n	x	x	x	x	x	x
Cc1cc(NC(=O)COC(=O)c2cc([N+](=O)[O-])ccc2N2CCOCC2)ccc1Br	n	n	x	n	n	n	x	x	x	x	x	x
Cn1c(=O)c2c(nc(NCC3CCCO3)n2Cc2cccc(Br)c2)n(C)c1=O (configuration not stated)	n	n	-7.57	n	n	n	n	n	n	n	n	u
Cn1nnnc1N=N/C(=N/Nc1ccccc1)c1ccccc1	n	n	59.7	n	n	n	0.0264	0.094	0.0572	0.0444	0.0519	0.0448
CCc1ccc(OCC(=O)NNC(=O)CSc2ncnc3sc(C)c(C)c23)cc1	n	n	4.5	n	n	n	u	0.015	n	0.01	u	n

Compound activity: PubChem, several laboratories
